Measurements reported in ChEMBL document CHEMBL1122650, “Synthesis and central nervous system properties of 2-[(alkoxycarbonyl)amino]-4(5)-phenyl-2-imidazolines” (J Med Chem, 1984).
pIC50: −log10 of the molar value. Activity calls are given as the source filed them. The rule behind the calls is not given here.

Tests used:
Mus musculus [1] = organism: Mus musculus; test: Evaluated for antagonism of reserpine induced hypothermia; type: functional
Procedure, shortened: (§1)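 Male HLa (ICR) BR mice, 18-24 g, in groups of eight; reserpine 5 mg/kg ip given 2 h before oral test compound as aqueous solution. Rectal temperature taken hourly; 1-4-h hypothermia assessed by analysis of variance.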

Mus musculus [2] = organism: Mus musculus; test: Compound was evaluated for maximal electroshock antagonism (MES) against mice (values in parentheses indicates 95% confidence limits); type: functional
Procedure, shortened: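 Male HLa (ICR) BR mice, groups of eight to ten, given compound ip as aqueous solution 15 min before transcorneal electroshock (50 mA, 0.2 s). End point was abolition of tonic hind-limb extension; quantal ED50 derived by Litchfield-Wilcoxon.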

Mus musculus [3] = organism: Mus musculus; test: (§2) Inhibition of radioactive NE [3H]norepinephrine uptake into mouse heart; type: functional
Procedure, shortened: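 Mice received compound ip before iv [3H]NE. At 3 h after [3H]NE, hearts were removed, washed, weighed, dissolved in Protosol and counted as dpm per mg tissue. Dose-response curves derived by linear regression.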

[4] = Compound was evaluated for lethal dose in mouse in groups of ten (values in parentheses indicates 95% confidence limits); type: toxicity, organism-based; details: in vivo
Mus musculus [5] = organism: Mus musculus; test: Mouse behavior activity was determined; ST = Stimulant(Weak); type: functional, organism-based
Procedure, shortened: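 Male Simonsen (ICR) fBR mice (18-24 g) given 3, 10, 30, 100, 300 or 1000 mg/kg ip as aqueous solution and observed for behaviour in groups of three.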

Mus musculus [6] = test: Compound was evaluated in vivo for reserpine hypothermia after oral administration in mouse. Minimum active dose was reported, with the percent reversal at 10 mg/kg in parenthesis.; type: functional
Procedure, shortened: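 Male HLa (ICR) BR mice (18-24 g), groups of eight, dosed ip with 5 mg/kg reserpine 2 h before oral test compound given as aqueous solution. Rectal temperature measured hourly; 1-4-h thermia assessed by analysis of variance.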

Mus musculus [7] = test: Reserpine hypothermia antagonism in mouse administered perorally with 5 mg/kg of reserpine 2 hour prior to test compound administration; type: functional; details: route oral
[8] = biological target: Norepinephrine transporter (Rattus norvegicus, UniProt Q9WTR4); test: (§3) Inhibition of the NE [3H]norepinephrine uptake by rat brain slices In vitro; type: tissue-based
Sequence of Norepinephrine transporter (Q9WTR4 whole entry): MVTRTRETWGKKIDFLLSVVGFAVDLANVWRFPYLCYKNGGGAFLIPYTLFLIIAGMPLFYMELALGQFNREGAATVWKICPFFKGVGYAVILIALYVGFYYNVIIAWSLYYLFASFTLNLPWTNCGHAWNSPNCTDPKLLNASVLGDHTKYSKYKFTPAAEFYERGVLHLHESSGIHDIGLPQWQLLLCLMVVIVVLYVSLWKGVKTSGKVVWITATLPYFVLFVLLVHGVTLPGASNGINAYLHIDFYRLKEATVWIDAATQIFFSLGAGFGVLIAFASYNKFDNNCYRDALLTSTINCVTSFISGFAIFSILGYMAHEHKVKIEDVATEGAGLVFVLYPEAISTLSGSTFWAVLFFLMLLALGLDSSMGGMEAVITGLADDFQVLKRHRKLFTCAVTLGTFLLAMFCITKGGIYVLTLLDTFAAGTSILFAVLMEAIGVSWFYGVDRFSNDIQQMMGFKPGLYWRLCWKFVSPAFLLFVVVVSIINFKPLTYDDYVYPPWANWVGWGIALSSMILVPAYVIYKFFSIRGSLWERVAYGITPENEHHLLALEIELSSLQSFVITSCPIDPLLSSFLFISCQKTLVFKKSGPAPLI
Procedure, shortened: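 Rat cerebral cortex slices at 5 mg tissue/mL Krebs-Henseleit buffer, incubated at 37 °C; blanks incubated at 4 °C, controls without drug. After 20 min, incubation stopped by filtration and tissue radioactivity measured. IC50 taken from linear regression of uptake inhibition.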

Mus musculus [9] = organism: Mus musculus; test: as §2; type: functional; remark: listed apart in the source
Procedure, shortened: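 Mice dosed ip (aqueous solution) before iv [3H]NE; hearts removed 3 h after label, washed, weighed, dissolved in Protosol and counted as dpm per mg tissue. Dose-response from linear regression.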

Rattus norvegicus [10] = organism: Rattus norvegicus; test: as §3; type: functional
Rattus norvegicus [11] = organism: Rattus norvegicus; test: Inhibition of the 5-HT [14C]5-HT uptake by rat brain slices In vitro; type: functional
Procedure, shortened: (§4)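 Rat cerebral cortex slices, 5 mg tissue per mL Krebs-Henseleit buffer, incubated at 37 °C with [3H]NE or [14C]5-HT; blanks at 4 °C, undosed controls. Stopped after 20 min by filtration; slice radioactivity counted; IC50 from linear regression of uptake inhibition.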

Mus musculus [12] = test: Compound was evaluated in vivo for reserpine hypothermia after oral administration in mouse. Minimum active dose was reported,; type: functional; procedure, shortened: as §1
Mus musculus [13] = organism: Mus musculus; test: Compound was evaluated for maximal electroshock antagonism (MES) against mice; type: functional
Procedure, shortened: (§5)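 Male HLa (ICR) BR mice, groups of eight to ten, dosed ip (aqueous solution) 15 min before transcorneal electroshock (50 mA, 0.2 s). End point: abolition of tonic hind-limb extension; quantal ED50 by Litchfield-Wilcoxon.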

[14] = HPLC capacity factor (k'); type: ADME
Mus musculus [15] = test: Compound was evaluated in vivo for reserpine hypothermia after oral administration in mouse Minimum active dose was reported; Inactive; type: functional, organism-based; procedure, shortened: as §1
Mus musculus [16] = organism: Mus musculus; test: Mouse behavior activity was determined; Dwk= Depressant Weak.; type: functional, organism-based
Procedure, shortened: (§6)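 Male Simonsen (ICR) fBR mice, 18-24 g, groups of three, given 3, 10, 30, 100, 300 or 1000 mg/kg ip as aqueous solution and observed for behavioral profile; deaths followed up to 7 days.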

Mus musculus [17] = organism: Mus musculus; test: Compound was evaluated for maximal electroshock antagonism (MES) against mice; Inactive; type: functional, organism-based; procedure, shortened: as §5
Mus musculus [18] = organism: Mus musculus; test: Compound was evaluated for antagonism of reserpine induced hypothermia; Inactive.; type: functional, organism-based; procedure, shortened: as §1
[19] = Lethal dose in mouse, in groups of ten; type: toxicity, organism-based; details: in vivo
Mus musculus [20] = organism: Mus musculus; test: Righting ability was determined in mice after rapid rolling (aroused); type: functional
Procedure, shortened: (§7)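 Male Simonsen (ICR) fBR mice, 18-24 g, groups of ten, dosed with aqueous compound. Righting ability checked before (unaroused) and after (aroused) rapid rolling in the hand; ED50 by Litchfield-Wilcoxon method.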

Mus musculus [21] = organism: Mus musculus; test: Righting ability was determined in mice before rapid rolling (unaroused);; type: functional; procedure, shortened: as §7
Mus musculus [22] = organism: Mus musculus; test: Mouse behavior activity was determined; D=-Depressant.; type: functional, organism-based; procedure, shortened: as §6
Rattus norvegicus [23] = organism: Rattus norvegicus; test: Inhibition of the NE [3H]Norepinephrine uptake by rat brain slices In vitro; type: functional
Rattus norvegicus [24] = organism: Rattus norvegicus; test: Inhibition of the 5-HT [14C]5-HT) uptake by rat brain slices In vitro; type: functional; procedure, shortened: as §4
Mus musculus [25] = organism: Mus musculus; test: Mouse behavior activity was determined;S= Stimulant Weak.; type: functional, organism-based

Compound: CN(C)CCC=C1c2ccccc2CCc2ccccc21 [AMITRIPTYLINE]
- HYPO (Mus musculus [1]): <0.5 mg/kg
- ED50 (Mus musculus [2]): 14 mg/kg
- ED50 (Mus musculus [3]): 4.4 mg/kg
- LD50 [4]: 70 mg/kg
- Mouse behavior activity (Mus musculus [5]): Partial stimulant
- ED50 (Mus musculus [6]): 8 mg/kg
- Reserpine hypothermia (Mus musculus [7]): 0.15 mg/kg
- pIC50 [8]: 5.60

Compound: CN1CC(c2ccccc2Cl)N=C1N (stereo not given)
- ED50 (Mus musculus [9]): 18.3 mg/kg
- HYPO (Mus musculus [1]): <0.5 mg/kg
- pIC50 (Rattus norvegicus [10]): 6.30
- Reserpine hypothermia (Mus musculus [7]): 0.15 mg/kg
- pIC50 (Rattus norvegicus [11]): 4.52

Compound: COC(=O)NC1=NC(c2cccc(Cl)c2Cl)CN1C (stereo not given)
- ED50 (Mus musculus [12]): 23 mg/kg
- ED50 (Mus musculus [13]): 30 mg/kg
- Log k' [14]: 0.91

Compound: CCCCCCOC(=O)NC1=NC(c2ccc(Cl)cc2)CN1 (stereo not given)
- ED50 (Mus musculus [15]): inactive
- Mouse behavior activity (Mus musculus [16]): Depressant - weak
- Log k' [14]: 2.18
- ED50 (Mus musculus [17]): inactive
- HYPO (Mus musculus [18]): inactive
- LD50 [19]: 200 mg/kg

Compound: COC(=O)NC1=NC(c2ccccc2C)CN1 (stereo not given)
- HYPO (Mus musculus [1]): >20 mg/kg
- ED50 (Mus musculus [13]): 55 mg/kg
- Log k' [14]: 0.16
- Loss of righting reflex (Mus musculus [20]): 172 mg/kg
- Loss of righting reflex (Mus musculus [21]): 144 mg/kg
- Mouse behavior activity (Mus musculus [22]): Depressant
- LD50 [19]: 300 mg/kg

Compound: NC1=NC(c2c(Cl)cccc2Cl)CN1 (stereo not given)
- ED50 (Mus musculus [9]): 6.5 mg/kg
- HYPO (Mus musculus [1]): <0.5 mg/kg
- pIC50 (Rattus norvegicus [23]): 7.00
- pIC50 (Rattus norvegicus [24]): 5.11
- ED50 (Mus musculus [17]): inactive
- Reserpine hypothermia (Mus musculus [7]): 0.15 mg/kg
- LD50 [19]: 70 mg/kg

Compound: COC(=O)NC1=NC(c2ccc(Cl)cc2)CN1 (stereo not given)
- ED50 (Mus musculus [13]): ~200 mg/kg
- Log k' [14]: 0.31
- Mouse behavior activity (Mus musculus [25]): Stimulant weak
- LD50 [19]: 500 mg/kg
